Screening data: PubChem BioAssay, several laboratories
Rows were chosen to be rich in hits. Some 1.6% of all compounds tested hit in one or more screens of this group.
Neddylation inh = blocks human cullin neddylation; 360,000 compounds, 0.58% hits; AID 651699; TR-FRET cullin neddylation, biochemical; inhibition, % at 25 µM; in the data active means inhibition above about 36%
Target sequence (P61081 whole entry, looked up): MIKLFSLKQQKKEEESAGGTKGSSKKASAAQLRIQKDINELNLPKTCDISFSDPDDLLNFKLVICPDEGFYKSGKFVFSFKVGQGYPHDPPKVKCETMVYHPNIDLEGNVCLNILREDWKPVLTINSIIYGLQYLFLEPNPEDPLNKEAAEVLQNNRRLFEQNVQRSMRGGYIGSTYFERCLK
Target sequence (Q13564 whole entry, looked up): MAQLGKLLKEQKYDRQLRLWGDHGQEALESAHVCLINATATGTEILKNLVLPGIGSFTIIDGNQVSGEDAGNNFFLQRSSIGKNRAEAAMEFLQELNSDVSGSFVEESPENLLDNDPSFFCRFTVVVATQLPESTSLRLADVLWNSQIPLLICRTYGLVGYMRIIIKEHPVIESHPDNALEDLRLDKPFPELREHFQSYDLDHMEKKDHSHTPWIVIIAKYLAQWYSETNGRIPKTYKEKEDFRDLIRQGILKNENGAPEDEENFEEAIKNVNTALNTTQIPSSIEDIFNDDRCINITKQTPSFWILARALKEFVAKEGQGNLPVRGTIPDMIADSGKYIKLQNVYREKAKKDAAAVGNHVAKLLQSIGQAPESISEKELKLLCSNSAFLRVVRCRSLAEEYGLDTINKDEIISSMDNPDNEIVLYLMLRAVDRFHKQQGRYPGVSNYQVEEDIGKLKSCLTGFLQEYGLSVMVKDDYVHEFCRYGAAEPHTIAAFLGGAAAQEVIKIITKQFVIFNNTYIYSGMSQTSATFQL
ARFGAP1 inh = inhibits rat ARF GTPase activating protein 1. Arfgap1-stimulated ARF1 GTP hydrolysis, GDP FP detection. inhibition, % at 16.5 µM. Q62848. 360,000 compounds, 0.26% hits;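 active means inhibition above a per-plate limit, mean inhibition of low control wells plus 3 SD, cut at about 25% in these data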;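 further: 0% = DMSO wells with enzyme and 100% = wells lacking Arfgap1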
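system = rat Arfgap1 catalytic domain, aa 1-136 | technique = FP, GDP Alexa 633 tracer displaced from anti-GDP antibody, 620/688 nm | compound = one concentration, 16.5 µM, DMSO 1.26% | medium = HEPES-based buffer, pH 7.5 | timing = compound-enzyme preincubation 20 min, reaction 120 min, detection 60 min, 25 °C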
ASAP1 GAP inh = blocks human ASAP1-stimulated Arf1 GTP hydrolysis. Q9ULH1. GDP FP detection. inhibition, % at 16.5 µM. 360,000 compounds, 0.19% hits; in the data active means inhibition above about 25%;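 further: 0% = vehicle with enzyme and substrate and 100% = no enzyme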
Cardio protect = protects H9c2 cardiomyocytes from peroxide injury; H2O2 injury protection, ATPLite, 2 h; protection from H2O2 cell death, % at 20 µM; 360,000 compounds, 0.63% hits; AID 588492;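 active means compounds giving at least 50% protection of heart cells from peroxide-induced death in the single-dose screen, raw or plate-pattern-corrected value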;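 further: 0% = DMSO wells with peroxide and 100% = DMSO wells without peroxide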
Starred values were filed as active, the others as inactive.

COc1cc(OC)c2ccc(=O)oc2c1C(CC(=O)N1CCN(c2ccccc2)CC1)c1ccc2c(c1)OCO2 (stereo not drawn) was read as Neddylation inh 30, ARFGAP1 inh 7, ASAP1 GAP inh -8 and Cardio protect 70*.
CCCCc1c(-c2ccccc2OC)ncn1Cc1cccc(C)c1 was read as ARFGAP1 inh 2 and ASAP1 GAP inh 19.
O=[N+]([O-])c1cccc(COc2ccc(CO)cc2)c1 was read as ARFGAP1 inh -2 and ASAP1 GAP inh -11.
For Cc1cc(NC(=O)c2cnn3c(C(F)(F)F)cc(-c4ccccc4)nc23)no1 the results were Neddylation inh 0, ARFGAP1 inh -4, ASAP1 GAP inh 6 and Cardio protect 93*.
CCc1nc2ccc(C(=O)N(C)Cc3ccco3)cn2c1N(C)CCCc1ccccc1 was read as Neddylation inh 15, ARFGAP1 inh 2, ASAP1 GAP inh -19 and Cardio protect -2.
For Cc1ccc(NC(=O)Nc2ccnc(-c3cccnc3)n2)cc1 the results were Neddylation inh -6, ARFGAP1 inh -7, ASAP1 GAP inh -1 and Cardio protect 78*.
COc1cccc(CNC(=O)[C@H]2CCCN2C(=O)[C@H]2CCCN2C(=O)c2ccc(C)cc2)c1 was read as ARFGAP1 inh -6 and ASAP1 GAP inh 5.
`O=C(/C=C/c1cccc([N+](=O)[O-])c1)Nc1cccc(NC(=O)c2cccs2)c1` gave Neddylation inh -24, ARFGAP1 inh 12, ASAP1 GAP inh 4 and Cardio protect 81*.
Screening CN1CCCCC(NC(=O)c2cccs2)C1=O (stereo not drawn) returned ARFGAP1 inh 4 and ASAP1 GAP inh -2.
CCCOc1ccc(N/C=C/C(=O)c2ccc(OC)c(OC)c2)cc1 was read as Neddylation inh 30, ARFGAP1 inh -6, ASAP1 GAP inh -22 and Cardio protect -4.
For NC(=O)c1c(N)[nH]c(C(=O)c2ccccc2)c1-c1ccc(Br)cc1 the results were ARFGAP1 inh 1 and ASAP1 GAP inh 1.
`CCN1CCc2c(sc(NC(=O)c3ccc4ccccc4c3)c2C(N)=O)C1` gave Neddylation inh 41*, ARFGAP1 inh 6, ASAP1 GAP inh -5 and Cardio protect 0.
O=C(COC(=O)Cc1n[nH]c(=O)c2ccccc12)NNC(=O)c1ccc(Br)cc1 was read as Neddylation inh -11, ARFGAP1 inh 7, ASAP1 GAP inh 2 and Cardio protect 53*.
`CCCCCn1nc(C(=O)OCC(=O)c2c(N)n(C)c(=O)n(C)c2=O)c2ccccc2c1=O` gave Neddylation inh -10, ARFGAP1 inh -5, ASAP1 GAP inh 19 and Cardio protect 66*.
Screening O=S1(=O)C[C@H](N2CCC(Cc3ccccc3)CC2)[C@@H](COCc2ccccc2)N1 returned Neddylation inh 0, ARFGAP1 inh 12, ASAP1 GAP inh 13 and Cardio protect 1.
`CCC/C(=C1/c2ccccc2C(=O)N1c1ccccc1)c1c(C)noc1C` gave ARFGAP1 inh -1 and ASAP1 GAP inh 5.
`COc1cc(-c2cc(NC(C)=O)c3ncc(-c4ccccc4)n3c2)cc(OC)c1OC` gave Neddylation inh 26, ARFGAP1 inh 15, ASAP1 GAP inh -5 and Cardio protect 70*.
Screening O=C(Cn1cnc([N+](=O)[O-])n1)N/N=C/c1ccccc1O returned Neddylation inh -22, ARFGAP1 inh -12, ASAP1 GAP inh -3 and Cardio protect 64*.
Screening O=C(CSc1nnc(-c2cccnc2)n1Cc1ccco1)c1ccccc1 returned Neddylation inh 5, ARFGAP1 inh 15, ASAP1 GAP inh 10 and Cardio protect 50*.
`O=C(NN=Cc1ccccc1Cl)C(=O)Nc1cccc(C(F)(F)F)c1` gave ARFGAP1 inh 2 and ASAP1 GAP inh 2.
`CCC(=O)N1CCN(c2ccc(NC(=O)c3cc4ccccc4o3)cc2Cl)CC1` gave Neddylation inh 28, ARFGAP1 inh 5, ASAP1 GAP inh 9 and Cardio protect 53*.
Cc1c(C(=O)OCC(=O)N2CC(C)CC(C)C2)oc2ccccc12 (stereo not drawn) was read as Neddylation inh 6, ARFGAP1 inh 5, ASAP1 GAP inh -3 and Cardio protect -2.
For COCCNC(=O)COC(=O)c1cc(-c2ccc(OC)cc2)nc2ccccc12 the results were Neddylation inh 44*, ARFGAP1 inh 1, ASAP1 GAP inh 14 and Cardio protect -4.
Screening CCC1CCCN1Cn1cnc2c([nH]c3ccc(OC)cc32)c1=O (stereo not drawn) returned ARFGAP1 inh 0, ASAP1 GAP inh -3 and Cardio protect 6.
`Cc1ccc2[nH]c(O)c(N=NC(N)=S)c2c1` gave Neddylation inh -34, ARFGAP1 inh 7, ASAP1 GAP inh 7 and Cardio protect -9.
`NC(=O)c1ccc(NC(=O)COc2cccc3c2CCNC3=O)cc1` gave Neddylation inh 17, ARFGAP1 inh -8, ASAP1 GAP inh -8 and Cardio protect 79*.
For Cc1onc(-c2ccccc2)c1C(=O)NC(=S)NNC(=O)c1ccc(O)cc1 the results were Neddylation inh 6, ARFGAP1 inh -2, ASAP1 GAP inh 6 and Cardio protect 34.
`CCOC(=O)C1=C(COC(=O)/C=C/c2ccc(SC)cc2)NC(=O)NC1C` (stereo not drawn) gave Neddylation inh 51*, ARFGAP1 inh 9, ASAP1 GAP inh 7 and Cardio protect 6.
CSc1nc2ncc3c(n2n1)CC1c2ccccc2CCN1C3=O (stereo not drawn) was read as ARFGAP1 inh -2, ASAP1 GAP inh 10 and Cardio protect 59*.
`C=CCOc1c(CNc2cccc(C(=O)O)c2)cccc1OC` gave ARFGAP1 inh -1, ASAP1 GAP inh 12 and Cardio protect 0.
Screening Cc1cccc(NC(=O)c2cc3ccccc3oc2=O)c1 returned Neddylation inh -19, ARFGAP1 inh 8, ASAP1 GAP inh -2 and Cardio protect -14.
For CC(C)C[C@H]1COc2cc(N(C)CCO)ccc2S(=O)(=O)N1 the results were Neddylation inh 22, ARFGAP1 inh 3 and ASAP1 GAP inh 4.
For CC(C)S(=O)(=O)N[C@@H]1c2cc3c(cc2[C@H](c2ccccc2)[C@H]1C)OCO3 the results were ARFGAP1 inh 10 and ASAP1 GAP inh 9.
COc1cccc(C2c3c(C)nn(-c4ccc([N+](=O)[O-])cc4)c3N=C3C(=O)Nc4ccccc4N32)c1 (stereo not drawn) was read as Neddylation inh 8, ARFGAP1 inh 8, ASAP1 GAP inh 12 and Cardio protect 56*.
CC(=O)Oc1ccc2c(C)cc(=O)oc2c1 was read as ARFGAP1 inh -9, ASAP1 GAP inh 1 and Cardio protect 61*.
For Cc1onc(-c2c(Cl)cccc2Cl)c1C(=O)N/N=C(\N)COc1ccc(Cl)cc1 the results were Neddylation inh -8, ARFGAP1 inh 14, ASAP1 GAP inh 14 and Cardio protect 70*.
`CCCc1nc2ccc(NC(=O)c3cccs3)cc2c(=O)n1Cc1ccccc1Cl` gave Neddylation inh 11, ARFGAP1 inh -3, ASAP1 GAP inh 13 and Cardio protect -4.
